Fewer inactive variants are shown than the library holds.
B1: tRNA (parent)
chain: CUCUCGGUAGCCAAGUUGGUUUAAGGCGCAAGACUUUAAUUUAUCACUACGAAAUCUUGAGAUCGGGCGUUCGACUCGCCCCCGGGAGAUUUUUUCCUCGAGCAA

Variants of: B1
Assay: nonsense suppression (GFP-seq) (ratio to wild type); higher = more function; SUP4oc tRNA, yeast GFP reporter sort-seq
Procedure, shortened: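 Sorted GFP/RFP bins of yeast were each Illumina-sequenced with a phred ≥30 cutoff; the cells held a genome-integrated ochre-suppressor tRNA variant from a library with ~3% random mutations, a galactose-driven GFP ochre reporter, and RFP. Culture was in raffinose/galactose medium containing 80 mg/L adenine. Nonsense suppression, termed GFPSEQ, is the median GFP/RFP of the bins weighted by each variant's estimated cell share per bin, relative to the unmutated parent tRNA, for variants reaching ≥100 reads and ≥30 cells.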

Row | Variant | nonsense suppression
1 | U21G A60C | 0.0285
2 | U21G A60U | 0.96
3 | U21G A60G | 0.0299
4 | U21G G85A | 1.08
5 | U21A C34G C82U A89U | ≤ 0.026
6 | G18U G59A | ≤ 0.026
7 | U20A | 1.18
8 | U20C | 0.848
9 | U20G | 0.989
10 | G18U G19A | ≤ 0.026
11 | U20G C79G A87G | ≤ 0.026
12 | U17G G61U | 0.832
13 | U17G G61C | 0.371
14 | U20G A60U | 1.12
15 | U20G A60G | 0.477
16 | U20C U35C | 0.0559
17 | U20C U22C A54U | 0.412
18 | U20G A54U | 1.04
19 | U20C G86C | ≤ 0.026
20 | U20C G86A | ≤ 0.026
21 | U17G A54G U57C | ≤ 0.026
22 | G19A U63C C82A | ≤ 0.026
23 | G19C U71C | ≤ 0.026
24 | G18C A54G | ≤ 0.026

Row | Variant | nonsense suppression
25 | U21G U71C | 0.0265
26 | U20A G28A | 0.813
27 | U20A G28C | 0.182
28 | U17G C68A G69U | ≤ 0.026
29 | U21G U70C | ≤ 0.026
30 | U20A A54U U76C | 0.24
31 | G19A A54G G67A | ≤ 0.026
32 | U17G U21G G61U | 0.0263
33 | U21C G78C | 0.211
34 | U21C G78U | 0.442
35 | U21A A30G | 0.42
36 | U17G A54G U55G | ≤ 0.026
37 | U20G G28A C82U | 0.239
38 | U20G G73A | 0.677
39 | U17G G28C | 0.209
40 | U17G G28A | 1.12
41 | U20A C56A G66A | ≤ 0.026
42 | U20C U22C | 0.814
43 | G18A A24C | 0.0483
44 | U20A U57A | ≤ 0.026
45 | U20A U76C | 0.719
46 | U21A U55C C79U | ≤ 0.026
47 | U21C A62G | 0.0282
48 | G18U A33U C82U A89C | ≤ 0.026

Row | Variant | nonsense suppression
49 | U20G U71G | ≤ 0.026
50 | U21G A89G | 0.0399
51 | U22A A87G | 0.501
52 | U20C C29U | 0.0276
53 | U21C U35A C64G G66C C72G | ≤ 0.026
54 | G18A G25U G67C | ≤ 0.026
55 | G18A U20G | 0.905
56 | U20C G61A | 0.212
57 | U21C C29U G61U | 0.518
58 | U21G G69U | ≤ 0.026
59 | U20A U22C | 1.11
60 | G18C A89G | ≤ 0.026
61 | U21C A30G | 0.967
62 | U21C G26U G67A C80G | ≤ 0.026
63 | U17G U21A | 1.16
64 | U17G U21C | 1.05
65 | U17G U21G | 0.717
66 | U21G U22C C82U | 0.199
67 | G19U G25A A31G U35G C64G | ≤ 0.026
68 | U20C A30U | 0.0386
69 | U20C A30G | 0.129
70 | U22A G25U | 0.0283
71 | U21C G67A | 0.0282
72 | U20A U55C C82G | ≤ 0.026

Row | Variant | nonsense suppression
73 | U17G C64A | 0.0364
74 | U20A C34U G66U | ≤ 0.026
75 | U21A C79U | 0.444
76 | U21A C79G | ≤ 0.026
77 | U20G C82U | 0.838
78 | U17G C83A | ≤ 0.026
79 | U20C U76C | 0.228
80 | U21G A54U C75U | 1.23
81 | G18C C27G G67A G69C | 1.05
82 | G19U A24G A87G | ≤ 0.026
83 | U22A G65A | 0.12
84 | G18A G73A | ≤ 0.026
85 | G18U G25U G67C | ≤ 0.026
86 | U20C G88U | ≤ 0.026
87 | G19U A24G G78C A89C | ≤ 0.026
88 | G19C U21C | ≤ 0.026
89 | G19C U22C C68U | ≤ 0.026
90 | U21G U63A | 0.636
91 | U21G U63G | 0.0367
92 | G19U G67U | ≤ 0.026
93 | U17G A24U | 0.159
94 | U17G A24C | 0.653
95 | U20G C29U | 1.12
96 | G19C C56U U57C | ≤ 0.026

Row | Variant | nonsense suppression
97 | U21A U55C U57G | ≤ 0.026
98 | U21G G78U | 0.034
99 | G18U U20C U76G | 0.264
100 | U22A G61C | 0.203
101 | U21C U57C C80U G85A | ≤ 0.026
102 | U21A G28C | 0.495
103 | G18C G88A | 0.135
104 | U20G C80U | 0.202
105 | U20C C77U | 0.0349
106 | G19U C29A G59A | ≤ 0.026
107 | U17G A87G | 0.752
108 | U17G U22G | 1.04
109 | G19C U21C G66C G84A G86A | ≤ 0.026
110 | U22A C75U | 1.15
111 | U20G G67A | 0.0529
112 | G18U U76C G86U | ≤ 0.026
113 | U20C A87G | 0.213
114 | U20C A87U | 0.0273
115 | U20A C75G | 0.473
116 | G18A A87G | 0.036
117 | U20A G73C | 0.0366
118 | U21A U76C | 1.18
119 | U20A U71A | ≤ 0.026
120 | U21G A30G A89G | ≤ 0.026

Row | Variant | nonsense suppression
121 | U20A A23G U63C | ≤ 0.026
122 | U20G G61C | 0.615
123 | U20G G61U | 0.874
124 | U20G G61A | 0.635
125 | G18U U55C | 0.0402
126 | U21A C83G G88U | ≤ 0.026
127 | U17G A54U G61C | 0.162
128 | U20A A24C | 0.192
129 | U20A A24U | 0.0696
130 | U17G A54C | 0.64
131 | U17G A54U | 1.16
132 | U21C G61A A62C | 0.0269
133 | U21A U22A G28C U55A G69A | ≤ 0.026
134 | U21C U22A | 1.14
135 | U21G A31G | 0.77
136 | U20A A87G | 0.226
137 | U21G G28A A31G | 0.266
138 | U20G U22G | 1.06
139 | U22A A24C C68U | 0.215
140 | U22A | 1.13
141 | U20A G61U | 0.217
142 | U20A G61C | 0.0711
143 | U20G C81G | ≤ 0.026
144 | U17G A60C | 0.188

Row | Variant | nonsense suppression
145 | U21C G28U A31U A33G G78U C79A | ≤ 0.026
146 | U20G A23U G88U | ≤ 0.026
147 | U21G A54C | 0.764
148 | U22A A31G | 1.05
149 | U21G A33U U57C U58A A89G | ≤ 0.026
150 | U20G G32C A62U | ≤ 0.026
151 | U21C A30G A31G U63C | ≤ 0.026
152 | U21G C79A | ≤ 0.026
153 | U21A A60G | 0.302
154 | G19U A54U C72G | ≤ 0.026
155 | U20C C56G | ≤ 0.026
156 | G19C G67C | ≤ 0.026
157 | G19U G28A C56G | ≤ 0.026
158 | U17G G19C U21A U57A G78U | ≤ 0.026
159 | U21C C81U | 1.14
160 | U17G A30G | 0.397
161 | U17G A30U | 0.0613
162 | U21G G65A | 0.0483
163 | U21G G67U U71A | ≤ 0.026
164 | U20G G25A G78A | ≤ 0.026
165 | U17G G67A | 0.0593
166 | U20A G85U | 0.0676
167 | U20C G59A | 0.0894

— the RNAGym collection of RNA variant scans (doi:10.1101/gad.245936.114)
